Experimental data collected from several papers.
Lines come from different studies, so protocols differ.
Target: Serine/threonine-protein kinase MRCK alpha (CDC42BPA, Homo sapiens, UniProt Q5VT25)

The remaining binding of `CSc1cccnc1N1CCN(Cc2nc3ccccc3[nH]2)CC1` is reported as 100% (cell-free assay, competition with immobilised ligand; 1 µM).
The remaining activity of `Cc1cnc(NC2CCOCC2)nc1-n1cnc(C(=O)NC(CN)c2cc(F)cc(Cl)c2)c1` (stereo not drawn) is reported as 64% (enzyme activity, inhibitor, radiometric; 1 µM).
With `CC/C(=N\NC(=O)NCc1cccc(O)c1)c1ccc(O)c(C)c1O` the inhibition was 49.7% (enzyme activity, inhibitor; 0.1 µM).
`O=C1NC(=O)c2cc(Nc3ccc(F)cc3)c(Nc3ccc(F)cc3)cc21` has a remaining signal of 92.3% (cell-free assay, inhibitor; 0.5 µM).
The inhibition of `CN1CC(Oc2cnc(C#N)cc2-c2ccn3nc(NC(=O)C4CC4)cc3c2)C1` is reported as -14% (enzyme activity, inhibitor; 1 µM).
`Cc1ccc(Nc2nccc(N(C)c3ccc4c(C)n(C)nc4c3)n2)cc1S(N)(=O)=O` has an inhibition of 9% (enzyme activity, inhibitor; 0.3 µM).
For `CC(C)(O)[C@H]1CC[C@H](Nc2ccc3ncc(-c4cccc(C(F)(F)F)c4)n3n2)CC1`, the remaining activity was 95.8% (enzyme activity, inhibitor; 1 µM).
For `CNCc1ccccc1-c1csc([C@@H](C)Nc2nc(C)nc3cc(OC)c(OC)cc23)c1`, the remaining binding was 67% (cell-free assay, competition with immobilised ligand; 1 µM).
`O=C(Nc1cnn(-c2csc(C(=O)NC3COC3)c2)c1)Nc1ccccc1Cl` gave a remaining activity of 99.3% (enzyme activity, inhibitor; 5 µM).
`CN(C)c1ncnc(-c2ccc3nc(Nc4cc(CN5CCN(C(=O)CC(F)(F)F)CC5)ccn4)[nH]c3c2)c1Cl` gave a remaining binding of 100% (cell-free assay, competition with immobilised ligand; 1 µM).
The inhibition of `CCN(CC)CCNC(=O)c1c(C)[nH]c(/C=C2\C(=O)Nc3ccc(F)cc32)c1C` is reported as 8% (enzyme activity, inhibitor; 0.3 µM).
`c1ccc(N2CCN(Cc3nc4ccccc4[nH]3)CC2)nc1` has a remaining binding of 100% (cell-free assay, competition with immobilised ligand; 1 µM).
`CCCOc1ccc(OC)c(F)c1C(=O)c1ccc(C(=O)N[C@@H]2CNC[C@H]2NC(=O)c2ccc3[nH]ncc3c2)cc1` gave a remaining activity of 20% (enzyme activity, inhibitor; 0.75 µM).
The remaining binding of `N#CC1(c2ccccn2)CCN(Cc2cc(C(=O)N3CCCC3)c(=O)n3ccccc23)CC1` is reported as 84% (cell-free assay, competition with immobilised ligand; 1 µM).
`COc1cc2ncnc(Nc3ccc(Oc4ccccc4)cc3C)c2cc1OC` has an inhibition of 6% (enzyme activity, inhibitor; 1 µM).
